Experimental data from ChEMBL document CHEMBL1129364, “Pyrrolobenzothiazepinones and pyrrolobenzoxazepinones: novel and specific non-nucleoside HIV-1 reverse transcriptase inhibitors with antiviral activity” (J Med Chem, 1996).
Activity calls are given as the source filed them. The rule behind the calls is not given here.

How the values were obtained:
[1] = (§1) Effective concentration against 50% survival of HIV -1 infected cells relative to uninfected untreated control (in vitro anti HIV-1 activity); type: functional; conditions: Human immunodeficiency virus 1
Summary of the method: (§2)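 HIV-1-infected CEM T4 lymphocytes were scored for protection from cell death. […] An AZT-treated positive control was run at the same time.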

[2] = test system: CEM-SS; experiment: Cytotoxic concentration against 50% survival of uninfected untreated control CEM-SS cells; type: cell-based; conditions: Homo sapiens
[3] = Selective index is the ratio between IC50 and EC50; type: functional
Summary of the method: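 Selectivity index calculated as CEM-SS cytotoxic IC50 divided by anti-HIV-1 EC50.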

[4] = biological target: Human immunodeficiency virus type 1 reverse transcriptase (Human immunodeficiency virus 1, UniProt Q72547); experiment: (§3) Compound was tested for Inhibition of HIV-1 RT activity.
Summary of the method: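 Recombinant HIV-1 RT (0.1 unit), 37 °C for 30 min in 50 mM Tris·HCl pH 8.2, 1 mM DTT, 80 mM KCl, 12 mM MgCl2, 0.01% Triton X-100. Template-primer poly(rA)/(dT)12-18 with [3H]dTTP or poly(rC)/(dG)12-18 with [3H]dGTP. Compounds added in DMSO (10% final). Stopped with 20% TCA; precipitate counted. IC50 is the mean of at least three experiments.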

[5] = test system: CEM-SS; experiment: as §1; type: functional, cell-based; conditions: Homo sapiens; summary of the method: as §2
[6] = Effective concentration against 50% survival of HIV -1 infected cells relative to uninfected untreated control (in vitro anti HIV-1 activity); NA =' Not active'; type: functional, Human immunodeficiency virus 1; summary of the method: as §2
[7] = biological target: Human immunodeficiency virus type 1 protease (Human immunodeficiency virus 1, UniProt Q72874); experiment: as §3
Summary of the method: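 Recombinant HIV-1 RT (0.1 unit) was incubated 30 min at 37 °C in 50 mM Tris·HCl pH 8.2 with 1 mM DTT, 80 mM KCl, 12 mM MgCl2 and 0.01% Triton X-100. Template-primer was poly(rA)/(dT)12-18 with [3H]dTTP or poly(rC)/(dG)12-18 with [3H]dGTP. DMSO was 10% final. Reactions were stopped with TCA and precipitated radioactivity counted. IC50 is the mean of at least three experiments.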

[8] = test system: Human immunodeficiency virus 1; experiment: Effective dose against HIV-1 (IIIB strain); NA ='Not active'; type: functional, organism-based
Summary of the method: (§4)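 ED50 measured against a panel of viruses in MT-2, MT-4 and CEM-SS cells. The panel comprised HIV-1 (6S) and (6R), the pyridinone-resistant strain A-17, HIV-1 IIIB, HIV-1 RF, a diphenyl sulfone-resistant HIV, N119, SIV MAC 251 and HIV-2 ROD.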

[9] = test system: MT2; experiment: IC50 value determined from the inhibition of HIV strain AZT-sensitive activity tested on MT-2 cell lines; type: functional, cell-based; conditions: Homo sapiens
[10] = test system: Human immunodeficiency virus 2; experiment: Inhibitory activity against HIV-2 (ROD); NA ='Not active'; type: functional, organism-based; summary of the method: as §4
[11] = test system: Human immunodeficiency virus 1; experiment: Effective dose against AZT resistant strain; NA ='Not active'; type: functional, organism-based
[12] = test system: MT2; experiment: ED50 value determined from the inhibition of HIV strain AZT-sensitive activity tested on MT-2 cell lines.; type: functional; conditions: Homo sapiens, read-out: ED50 (the source's name)
[13] = test system: Human immunodeficiency virus 1; experiment: Inhibitory activity against HIV-1 (A-17 cell lines); NA ='Not active'; type: functional, organism-based; summary of the method: as §4

Row | SMILES | IC50 [2] [µM] | SI [3] | IC50 [4] [µM] | further results
1 | CCC1(c2ccc3ccccc3c2)Oc2ccccc2-n2cccc2C1=O (stereo not drawn) | 37.3 | 44 | 0.5 | EC50 [1]: 0.85 µM
2 | Cc1cn([C@H]2C[C@H](N=[N+]=[N-])[C@@H](CO)O2)c(=O)[nH]c1=O [ZIDOVUDINE] | > 1 | 526 | – | EC50 [5]: 0.0019 µM
3 | CCC1(c2ccccc2)Sc2cccc(Cl)c2-n2cccc2C1=O (stereo not drawn) | – | – | 600 | IC50 [6]: Not Active
4 | O=C1c2cccn2-c2cc3ccccc3cc2OC1c1ccccc1 (stereo not drawn) | – | – | > 300 | –
5 | CCC1(c2ccccc2)Sc2c(Cl)cccc2-n2cccc2C1=O (stereo not drawn) | – | – | 500 | –
6 | CC(C)=CCC1(c2ccccc2)Oc2ccccc2-n2cccc2C1=O (stereo not drawn) | 120 | – | > 500 | –
7 | CCCC1(c2ccccc2)Oc2ccccc2-n2cccc2C1=O (stereo not drawn) | > 150 | – | 500 | –
8 | C=CCC1(CC)Oc2ccccc2-n2cccc2C1=O (stereo not drawn) | – | – | 5 | –
9 | O=C1c2cccn2-c2ccccc2OC1c1ccccc1 (stereo not drawn) | – | – | > 300 | –
10 | CCOC1=C(c2ccccc2)Oc2ccccc2-n2cccc21 | – | – | – | IC50 [7]: > 300 µM
11 | O=C1c2cccn2-c2ccccc2OC1c1ccc2ccccc2c1 (stereo not drawn) | – | – | > 300 | –
12 | CCC1(c2ccccc2)Sc2ccccc2-n2cccc2C1=O (stereo not drawn) | 100 | 55.2 | 15 | Activity [8]: inactive; EC50 [1]: 1.8 µM; IC50 [9]: 110 µM; Activity [10]: inactive; Activity [11]: inactive; EC50 [12]: 8.7 µM; Activity [13]: inactive
13 | CC1(c2ccccc2)Oc2ccccc2-n2cccc2C1=O (stereo not drawn) | 6.9 | 19.7 | 10 | EC50 [1]: 0.35 µM
